# INS promoter act = TRM-6 insulin promoter activation | TRM-6 cells (human fetal islet line), insulin promoter eGFP reporter, imaging; plate-scaled: unstimulated 0, stimulated control 100 | activation, % at 2 µM | 130,000 compounds, 0.81% hits | AID 1296;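 active = activation at 2 µM above a set limit, confirmed on inspection of the cell images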;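 also: share of cells whose green reporter signal exceeds an intensity cutoff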
#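 Assay system: TRM-6 human fetal islet cells, insulin promoter–eGFP reporter; Also added: 0.75 µM tamoxifen as reporter inducer; Schedule: 15 h tamoxifen pre-treatment, 48 h compound treatment at 37 °C; Signal: fixed-cell fluorescence microscopy, eGFP plus Hoechst; Read-out: percent activation from GFP-positive cell fraction; Control set: stimulated and unstimulated wells.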
# A number is an active result; i = inactive; [ ] = dose if it differs, or a comment. This excerpt belongs to a sample that is enriched for hits.
SMILES,INS promoter act
CCOC(=O)c1c(NC(=O)Cc2cccs2)sc(C(=O)NC2CCCCC2)c1C,153
CCCn1nnc(NC(=O)c2ccc(OCC)c(Cl)c2)n1,623
CCC(=O)Nc1cc(C(=O)OC(C(=O)c2ccc(C)c(C)c2)c2ccccc2)ccc1C (stereo not given),i
Cc1ccc(S(=O)(=O)Nc2ccccc2C(=O)Nc2nc(-c3ccc(F)cc3)cs2)cc1,i
O=[N+]([O-])c1cc(C(F)(F)F)ccc1NCCNC(=S)Nc1ccc(Cl)cc1,i
O=C(c1ccccc1F)N1CCCC(c2ccccc2)C1 (stereo not given),i
CCC(=O)Nc1nc(C)nc(C)c1C(C)=O,i
COC(=O)C1CCCN1C(=O)COc1ccc(Br)cc1Cl (stereo not given),438
O=C(Cc1ccc(-c2ccccc2)cc1)NNC(=S)NCc1ccco1,i
Clc1ccc(Cc2ccc(SCc3ccccc3)nn2)c(Cl)c1,i
O=C1c2ccccc2C(=O)c2c1cccc2N1CCCC1,i
CN(C)c1cc[n+](CC(=O)Nc2ccc(Oc3ccccc3)cc2)cc1,i
COc1ccc(CCCC(=O)Nc2ccc(F)cc2)cc1,i
COc1ccc(S(=O)(=O)N(C)CC(=O)N2CCCCC2)cc1Cl,i
COC(=O)C1CN(S(=O)(=O)c2ccc(C)cc2)CCN1S(=O)(=O)c1ccc(C)cc1 (stereo not given),136
O=C(CSc1nnnn1C1CCCCC1)NCc1cccc(C(=O)O)c1,i
C(=N\c1nc2ccccc2n1Cc1ccccc1)/c1cccs1,i
COc1ccc(N2CCN(c3ncnc4c3nnn4Cc3ccccc3Cl)CC2)cc1,i
N#C/C(=C/c1ccc(-c2ccc(S(N)(=O)=O)cc2)o1)c1nc2ccccc2s1,257
CCOC(=O)c1cc2sc(C)cc2n1CC(=O)N(CC)CC,i
CC(=O)NN1C(=O)/C(=C/c2ccc(C(C)C)cc2)SC1=S,i
CN1CC2([N+](=O)[O-])CC=C(OCCO)C([N+](=O)[O-])(C1)C2 (stereo not given),i
O=C(NCc1cccnc1)C(=O)NCC1OCCN1S(=O)(=O)c1ccccc1 (stereo not given),i
COC(=O)CCc1nc2ccccc2[nH]c1=O,i
Cc1nnc(SCC(=O)NC(C)(C)C)n1C1CCCCC1,i
SMILES,INS promoter act
Cn1c(CCc2ccccc2)nnc1SCC(=O)N1CCOCC1,i
CCOC(=O)COc1c(Br)cc(/C=C2\SC(=O)N(CC(=O)N3CCCC3)C2=O)cc1OC,i
CC(C)Cn1c(NCCO)nc2ccccc21,i
CCCn1nnc(NC(=S)NC(=O)CC)n1,i
COCc1ccc(CN2CCc3c([nH]c4ccccc34)C2C(C)(C)C)o1 (stereo not given),231.3
CCOC(=O)N1CCC(Nc2c(NCCCN3CCN(C4CCCCC4)CC3)c(=O)c2=O)CC1,i
Cc1nnc(NC(=O)c2sc3nc(-c4cccs4)cc(C(F)(F)F)c3c2N)s1,106.8[may fluoresce]
COc1cc(N2CCCC2)c(OC)cc1/C=C(/C#N)c1ccc(Br)cc1,87
CCc1ccccc1NC(=O)c1ccc([N+](=O)[O-])s1,i
Cc1ccsc1C(=O)Nc1cccc(S(=O)(=O)N(C)C)c1,430.8
CCOC(=O)c1c(C)c(C(=O)NCc2cccnc2)c(C)n1CC,i
COCCNC(=O)CSc1nc2ccccc2c(=O)n1CCC(=O)N1CCN(c2ccccc2)CC1,i
CCOC(=O)c1c(CN2CCN(C)CC2)oc2ccc(OC)cc12,138.5
COc1cc(C(C)=O)ccc1COc1ccc(C(=O)OC(C)C(=O)NC(N)=O)cc1OC (stereo not given),i
CC1CC1C(=O)OCC(=O)NC(=O)NC12CC3CC(CC(C3)C1)C2 (stereo not given),i
CCCCOC(=O)c1ccc(NC(=O)CSc2nnnn2C)cc1,i
O=C(CCc1ccc(Oc2cc([N+](=O)[O-])cc([N+](=O)[O-])c2)cc1)NC1CCCC1,i
CCCN(CCC)C(=O)CCSCCC(=O)N(CCC)CCC,i
Cc1cccc(NC2=C(NCCO)C(=O)c3ccccc3C2=O)c1,i
C=CCNC(=O)COc1ccc(N(C)S(=O)(=O)c2ccc(NC(C)=O)cc2)cc1,i
O=C(CN1CCCC1)N1c2ccccc2Sc2ccccc21,i
Cc1ccc(C(=O)NC(=C(Cl)Cl)S(=O)(=O)c2ccc(Cl)cc2)cc1,i
CC1(C)Cc2c(sc3c2C2=NCCN2C=N3)CS1,i
CC(C)C(C(=O)NCC1CCCO1)N(Cc1ccco1)C(=O)CNS(=O)(=O)c1ccc(F)cc1 (stereo not given),i
COC(=O)Cc1cc(=O)[nH]c(/N=C(\N)Nc2ccccc2C)n1,i
SMILES,INS promoter act
Cc1cc(C)c(S(=O)(=O)N2CCOC2CNC(=O)C(=O)NCCc2c[nH]c3ccccc23)c(C)c1 (stereo not given),310
CCN(CC)c1ccc(C(=O)OCC(=O)Nc2cccc(S(=O)(=O)NC3=NCCCCC3)c2)cc1,i
C/C(CS(=O)(=O)c1ccccc1)=N\O,229
CCOc1ccc(C(=O)NC(=S)Nc2ccccc2N2CCC(C)CC2)cc1[N+](=O)[O-],i
Cn1nnnc1SCC(=O)N1c2ccccc2Sc2ccccc21,i
CN(C)S(=O)(=O)Nc1ccccc1C(N)=O,i
Cc1cccc(C)c1NC(=S)N=Nc1c(O)n(C)c2ccc(S(=O)(=O)N3CCOCC3)cc12,514.3
O=C(CNC(=S)N(Cc1ccccc1)Cc1cccs1)NCc1ccc(F)cc1,i
COCCNC(=O)CSc1nc2cc(OC)c(OC)cc2c(=O)n1CCc1ccc(S(N)(=O)=O)cc1,i
COCC(=O)N(c1ccccc1)C(C)C(=O)OC (stereo not given),i
CC(=O)NC1(c2ccc(F)cc2)CCN(C(=O)Nc2ccc(F)cc2F)CC1,i
CCN(CC)C(=O)CNC(=S)N(CCCN1CCOCC1)Cc1cccs1,i
COC(=O)C(Cc1cnc(Cl)s1)(C(=O)OC)c1ccccc1[N+](=O)[O-],i
O=C1c2ccccc2C(=O)N1CCC(=O)N1CCc2ccccc21,i
Cc1cc(N)nc2nc(C(F)(F)F)nn12,800
CCC(C)c1ccccc1NC(=O)COC(=O)c1ccc2[nH]c3c(c2c1)CCCC3 (stereo not given),i
CCCSc1nnc(CN2CCOCC2)n1C,419
CCN(CC)CCNC(C(=O)Nc1cccc(C(C)=O)c1)c1ccccc1 (stereo not given),i
Cc1cccc2cc(CN(Cc3ccco3)C(=O)c3cccs3)c(=O)[nH]c12,i
CCCCOc1ccc(CC2CCC(=O)NC2=O)cc1 (stereo not given),i
O=C(CSc1nnnn1C1CCCC1)Nc1cccc(NC(=O)c2ccco2)c1,830.0
Cc1cc(F)c(F)c(C(=O)N2C(C)CCCC2C)c1Cl (stereo not given),i
CN1C(=O)CC(C(=O)O)SC1=Nc1ccc(F)cc1 (stereo not given),425
Cc1cccc2c1N1C(=O)c3c(C(=O)O)cccc3C1CC2C (stereo not given),i
COc1ccc(N2C(=O)CC(Nc3cccc(C(C)=O)c3)C2=O)cc1OC (stereo not given),i
SMILES,INS promoter act
CC1=NN(C(C#N)c2cccc([N+](=O)[O-])c2)C(C)(C)C1 (stereo not given),i
O=C1CSCN1c1ccc(Cl)cc1,i
CCOC(=O)c1c(C)oc2ccc(OC(=O)c3cccs3)cc12,i
Cc1ccc(S(=O)(=O)NCCNC(=O)C2CCCNC2=O)cc1 (stereo not given),i
CC(C)c1ccccc1NS(=O)(=O)N(C)C,380
CCCC(C(=O)NCc1ccco1)N(C(=O)CNS(=O)(=O)c1ccccc1)c1ccc(OC)cc1 (stereo not given),i
CCOC(=O)N1CCC(N2CCN(S(=O)(=O)c3ccc4ccccc4c3)CC2)CC1,i
CC(=O)c1cccc(NC(=O)C(CC(C)C)NC(=O)C2CCCCC2)c1 (stereo not given),i

# Screening data from PubChem BioAssay.
